The source of these data is ChEMBL document CHEMBL1133703, “Inhibitors of topoisomerase II based on the benzodiimidazole and dipyrroloimidazobenzimidazole ring systems: controlling DT-diaphorase reductive inactivation with steric bulk” (2000).

Holding throughout (assay type): functional
Common to all, as to details: Homo sapiens

Test [1] relates to Melanoma cell. Put plainly: Lethal concentration was determined against Melanoma cell line. The essentials: (§1)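 NCI 60-cell-line in vitro screen run at the National Cancer Institute on a submitted sample of about 5 mg. The screen yields mean graph data: LC50 (50% lethal concentration), GI50 and TGI. The LC50 values reported are averages over the cell lines of each cancer type.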

Test [2] has as its system Renal cancer cell line. The test is described as follows: Lethal concentration was determined against Renal cancer cell line. In short, it runs like this: as §1
Test [3] has as its system Ovarian carcinoma cell. Put plainly: Lethal concentration was determined against Ovarian cancer cell line. In short, it runs like this: as §1
Test [4] relates to CNS carcinoma cell. Put plainly: Lethal concentration was determined against CNS cancer cell line. The essentials:
as §1

Test [5] has as its system Panel leukemia (Carcinoma cell lines). The test is described as follows: Lethal concentration was determined against Leukemia cell line. The essentials: as §1
The subject of test [6] is Colon carcinoma cell. The test is described as follows: Lethal concentration was determined against Colon cancer cell line. In short, it runs like this: as §1
Test [7] relates to NSCLC. The test is described as follows: Lethal concentration was determined against NSC lung cancer cell line. In short, it runs like this: as §1

On to `Cc1nc2c(n1C)C(=O)c1c(nc(CCl)n1C)C2=O`, for which the LC50 (50% lethal concentration) in test [1] is 5.89 µM; in test [2], 15.8 µM; in test [3], 25.1 µM; in test [5], 12.9 µM. Also, the LC50 (usually the concentration lethal to half of the exposed cells or organisms) in test [4] was 15.8 µM; in test [6], 6.31 µM; in test [7], 12.3 µM.
For `CC(=O)NC1=C(C)C(=O)c2c(nc3n2CCC3OC(C)=O)C1=O` (centres undefined), the LC50 (50% lethal concentration) is 12.6 µM in test [1], 15.8 µM in test [2], 15.8 µM in test [3] and 100 µM in test [5]. Besides, the LC50 in test [4] was 25.1 µM; in test [6], 31.6 µM; in test [7] it was 20 µM.
For the compound `CC(=O)OC1CCn2c1nc1c2C(=O)c2c(nc3n2CCC3OC(C)=O)C1=O` (centres undefined), the LC50 (50% lethal concentration) is 2.57 µM in test [1], 6.31 µM in test [2], 3.98 µM in test [3] and 2.51 µM in test [5]. Further, the figures for the LC50 in test [4], in test [6] and in test [7] were 3.16 µM, 3.8 µM and 3.98 µM, respectively.
In the case of `Cn1c(CCl)nc2c1C(=O)c1c(nc(CCl)n1C)C2=O`, the LC50 (50% lethal concentration) in test [1] was 5.01 µM; in test [2], 6.31 µM; in test [3], 10 µM; in test [5], 4.37 µM. For the same compound, the LC50 in test [4] is 5.01 µM; in test [7], 4.47 µM.
Consider `O=C1c2nc3n(c2C(=O)c2c1nc1n2CCC1)CCC3`, for which the LC50 (50% lethal concentration) is 15.8 µM in test [1], 79.4 µM in test [2], 50.1 µM in test [3] and 100 µM in test [5]. Also, the LC50 in test [4] is 63.1 µM; in test [6], 50.1 µM; in test [7], 39.8 µM.
